{"data": "Assay results of several laboratories", "SLC6A2": "Sodium-dependent noradrenaline transporter (SLC6A2, Homo sapiens, UniProt P23975)", "MPO": "Myeloperoxidase (MPO, Homo sapiens, UniProt P05164)"}
{"Compound": "CSc1nc(NCCC2CC2)c2ncn([C@H]3[C@H](O)[C@H](O)[C@@H]4C[C@@H]43)c2n1", "target": "SLC6A2", "assay": "ligand displacement, radioligand", "setting": "10 µM", "quantity": "inhibition", "result": "5%"}
{"Compound": "CCCCC(=O)Nc1ccc(-c2ccc3ncn(CCC)c(=O)c3c2)cn1", "target": "Tyrosine-protein kinase Fgr (FGR, Homo sapiens, UniProt P09769)", "assay": "binding, competition with immobilised ligand", "setting": "0.5 µM", "quantity": "remaining binding", "result": "100%"}
{"Compound": "Cc1cc(O)c(-c2ccc([C@@H](C)CN(C)C)cc2)c2c1[nH]c(=O)c1sccc12", "target": "STE20/SPS1-related proline-alanine-rich protein kinase (STK39, Homo sapiens, UniProt Q9UEW8)", "assay": "enzyme activity, inhibitor", "setting": "0.1 µM", "quantity": "inhibition", "result": "13.6%"}
{"Compound": "CC(C)OCCn1c(=S)[nH]c(=O)c2[nH]ccc21", "target": "MPO", "assay": "enzyme activity, inhibitor", "setting": "0.68 µM", "quantity": "remaining activity", "result": "27.6%"}
{"Compound": "CCCCC[C@H](O)/C=C/[C@H]1C(=O)C[C@H](O)[C@@H]1C/C=C\\CCCC(=O)O", "target": "Prostaglandin D2 receptor (PTGDR, Homo sapiens, UniProt Q13258)", "assay": "G protein activation, agonist, BRET", "quantity": "Emax", "result": "101%"}
{"Compound": "CCOC(=O)[C@@]12C[C@@H]1[C@@H](n1cnc3c(NCCCCc4ccccc4)nc(C#Cc4ccc(Cl)s4)nc31)[C@H](O)[C@@H]2O", "target": "SLC6A2", "assay": "ligand displacement, radioligand", "setting": "10 µM", "quantity": "inhibition", "result": "3%"}
{"Compound": "CC(=O)N[C@H](CCCNC(=N)N)C(=O)N[C@H]1CSSC[C@@H](C(N)=O)NC(=O)[C@H](Cc2c[nH]c3ccccc23)NC(=O)[C@H](CCCNC(=N)N)NC(=O)[C@@H](Cc2ccccc2)NC(=O)[C@H](Cc2c[nH]cn2)NC(=O)[C@H](CCC(=O)O)NC1=O", "target": "Melanocortin receptor 4 (MC4R, Homo sapiens, UniProt P32245)", "assay": "cAMP, agonist", "system": "CHO-K1", "quantity": "Emax", "result": "100%"}
{"Compound": "NC/C(=C\\F)COc1cccc(Cn2c(=S)[nH]c(=O)c3[nH]cnc32)c1", "target": "MPO", "assay": "enzyme activity, inhibitor, fluorescence", "setting": "1.4 nM", "quantity": "inhibition", "result": "17.2%"}
{"Compound": "C1=C/COCc2cc(ccc2OCCN2CCCC2)Nc2nccc(n2)-c2cccc(c2)COC/1", "target": "Peripheral plasma membrane protein CASK (CASK, Homo sapiens, UniProt O14936)", "assay": "binding", "setting": "0.1 µM", "quantity": "remaining binding", "result": "81%"}
{"Compound": "CNC(=O)[C@@]12C[C@@H]1[C@@H](n1cnc3c(Nc4ccccc4)nc(C#Cc4ccc(Cl)s4)nc31)[C@H](O)[C@@H]2O", "target": "SLC6A2", "assay": "ligand displacement, radioligand", "setting": "10 µM", "quantity": "inhibition", "result": "77%"}
{"Compound": "COc1ccc(Cl)cc1-c1cc(=O)[nH]c(=S)n1CC(N)=O", "target": "MPO", "assay": "enzyme activity, inhibitor", "setting": "10 µM", "quantity": "remaining activity", "result": "2.31%"}
{"Compound": "CCOC(=O)C12CC1C(n1ccc3c(NCCCc4ccccc4)nc(C#Cc4ccc(Cl)s4)nc31)C(O)C2O (stereo not drawn)", "target": "SLC6A2", "assay": "ligand displacement, radioligand", "setting": "10 µM", "quantity": "inhibition", "result": "50%"}
{"Compound": "COc1ccc2oc(-c3ccc4nc(N)oc4c3)c/c(=N\\c3ccccc3NC(=O)CCN)c2c1", "target": "Fibroblast growth factor receptor 1 (FGFR1, Homo sapiens, UniProt P11362)", "assay": "binding", "setting": "1 µM", "quantity": "remaining binding", "result": "94%"}
{"Compound": "CC(C)[C@@H](CN1CCc2ccccc2C1)NC(=O)c1cccc(-c2cccc(C#N)c2)c1", "target": "Kappa-type opioid receptor (Oprk1, Mus musculus, UniProt P33534)", "assay": "ligand displacement, radioligand", "setting": "10 µM", "quantity": "inhibition", "result": "80.6%"}
{"Compound": "N#CC[C@@]12C[C@@H]1[C@@H](n1cnc3c(NCc4cccc(Cl)c4)nc(C#Cc4ccc(Cl)s4)nc31)[C@H](O)[C@@H]2O", "target": "SLC6A2", "assay": "ligand displacement, radioligand", "setting": "10 µM", "quantity": "inhibition", "result": "76%"}
